Source: publication PMC10288510 (Journal of the American Chemical Society, 2023)
Peptide text beside a SMILES is read from it.

How the values were obtained:
[1] = CF assay: cargo dose-response with COSAN 2 as carrier; format: in vitro ADME; settings: for transport of cargo by COSAN 2 (in words): EYPC⊃CF liposomes, 4 μM COSAN 2, pH 7.4; for Et (transport efficiency = Ymax (pEC50)/f, f = 41.8): EYPC vesicles, 4 μM COSAN 2, n.a = no detectable activity, 10% error (SD)
[2] = CF assay: carrier-mediated heptaarginine; format: in vitro ADME; settings: EYPC⊃CF LUVs, 1 μM Trp-Arg7, pEC50 from EC50 in mM, 10% error (SD)
Outline: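 Egg-yolk phosphatidylcholine LUVs (4 μM phospholipid) loaded with self-quenched carboxyfluorescein; efflux read as dequenching (λex 492 nm, λem 517 nm) over time. Carrier added at t = 50 s, Trp-Arg7 (1 μM) at 100 s, Triton X-100 lysis at 600 s for normalisation. Kinetics run across carrier concentrations; normalised traces converted to dose–response curves; Hill fit gives Ymax, EC50 and Ea.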

Compound	transport of cargo by COSAN 2 (in words) [1]	also measured
N[C@@H](Cc1c[nH]c2ccccc12)C(=O)NCC(=O)NCC(=O)NCC(=O)NCC(=O)NCC(=O)NCC(=O)O [Trp-Gly6, tryptophan-hexaglysine] (H-WGGGGGG-OH)	not transported	
protamine		Et (transport efficiency = Ymax (pEC50)/f, f = 41.8) [1]: 9.0
O=C(O)CCCc1ccc2ccc3cccc4ccc1c2c34 [PyBu, pyrenebutyrate]		Ea (activator efficiency = Ymax (pEC50)/f, f = 20.6) [2]: 4.8
phalloidin	not transported	
polylysine		Et (transport efficiency = Ymax (pEC50)/f, f = 41.8) [1]: 10.0
CC(C)C[C@H](NC(=O)[C@@H](NC(=O)[C@@H](N)Cc1ccc(O)cc1)[C@@H](C)O)C(=O)N[C@H](C(=O)N[C@H](C(=O)N[C@@H](CCCCN)C(=O)O)C(C)C)[C@@H](C)O [Tyr-Thr-Leu-Thr-Val-Lys, tyrosine-threonine-leucine-threonine-valine-lysine] (H-YTLTVK-OH)	not transported	
NCCCC[C@H](NC(=O)[C@H](CCCCN)NC(=O)[C@H](CCCCN)NC(=O)[C@H](CCCCN)NC(=O)[C@H](CCCCN)NC(=O)[C@H](CCCCN)NC(=O)[C@H](CCCCN)NC(=O)[C@@H](N)Cc1c[nH]c2ccccc12)C(=O)O [Trp-Lys7, tryptophan-heptalysine] (H-WKKKKKKK-OH)	efficient transport	
NCCCC[C@H](NC(=O)[C@H](CCCCN)NC(=O)[C@H](CCCCN)NC(=O)[C@@H](N)Cc1c[nH]c2ccccc12)C(=O)O [Trp-(Lys)3, tryptophan-trilysine] (H-WKKK-OH)	not transported	
